The values that follow come from ChEMBL document CHEMBL5032502, “Syntheses, Biological Evaluations, and Mechanistic Studies of Benzo[c][1,2,5]oxadiazole Derivatives as Potent PD-L1 Inhibitors with In Vivo Antitumor Activity” (J Med Chem, 2021).

SMILES strings stand for the structures. Activity calls are given as the source filed them. The rule behind the calls is not given here.

The target in the first test is T1, Programmed cell death protein 1/Programmed cell death 1 ligand 1 (Homo sapiens, UniProt Q9NZQ7). Briefly: Inhibition of human PD-1/PD-L1 interaction in human Jurkat cells expressing PD-1/NFAT/Luc cocultured with CHO-K1 cells expressing PD-L1/aAPC assessed as Jurkat T-lymphocyte activation measured after 6 hrs by luciferase reporter gene based luminescence assay.
T1 sequence (Q15116 whole entry): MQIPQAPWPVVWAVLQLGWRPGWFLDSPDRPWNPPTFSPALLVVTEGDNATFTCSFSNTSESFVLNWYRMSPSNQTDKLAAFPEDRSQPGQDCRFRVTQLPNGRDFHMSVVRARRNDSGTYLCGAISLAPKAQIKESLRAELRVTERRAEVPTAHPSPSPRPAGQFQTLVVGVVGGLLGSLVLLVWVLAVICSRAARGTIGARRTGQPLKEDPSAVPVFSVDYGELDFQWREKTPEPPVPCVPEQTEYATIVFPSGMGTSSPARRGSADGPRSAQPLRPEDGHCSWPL
T1 sequence (Q9NZQ7 whole entry): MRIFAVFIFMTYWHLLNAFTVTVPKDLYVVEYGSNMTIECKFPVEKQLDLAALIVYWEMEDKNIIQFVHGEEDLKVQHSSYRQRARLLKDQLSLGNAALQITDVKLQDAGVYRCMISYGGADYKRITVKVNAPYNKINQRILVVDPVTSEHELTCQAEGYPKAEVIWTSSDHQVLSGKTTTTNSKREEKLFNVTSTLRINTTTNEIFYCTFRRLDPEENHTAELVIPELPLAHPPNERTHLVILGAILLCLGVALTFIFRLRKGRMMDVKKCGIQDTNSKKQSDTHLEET
Conditions: not given
In kind it is cell-based. For orientation: A reporter such as luciferase makes a cellular process visible.
Consider `Cc1c(COc2ccc(CN[C@H](CO)C(=O)O)c(OCc3cccc(C#N)c3)c2)cccc1-c1ccccc1`, for which the EC50 (commonly the concentration at which the effect is half-maximal) is 2.08 µM.

Another test has as its system Jurkat. The experiment in a line: Cytotoxicity against human Jurkat cells expressing PD-1/NFAT/Luc assessed as inhibition of cell viability at 10 uM incubated for 24 hrs by CCK8 assay. In kind it is functional, cell-based.
Conditions: not given
An outline of the steps:
(§1)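 PD-1⁺/NFAT-luc/Jurkat cells seeded at 20 000 per well, treated with compound in medium with 1% final DMSO for 24 h. CCK8 added for 4 h, then absorbance read.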
A general note: Tetrazolium dyes change colour on reduction, which living cells bring about.
Take `Cc1c(COc2ccc(CN[C@H](CO)C(=O)O)c(OCc3cccc(C#N)c3)c2)cccc1-c1ccccc1`: the outcome was Active.

In the case of `COc1nc(OCc2cccc(-c3ccccc3)c2C)ccc1CNCCNC(C)=O`, the result was Active.

For the compound `O=C(O)[C@H]1C[C@@H](O)CN1Cc1cc(Cl)c(OCc2cccc(-c3ccccc3)c2Br)cc1OCc1ccc2nonc2c1`, the result was Active.

The target of the next test is Programmed cell death protein 1/Programmed cell death 1 ligand 1 (Homo sapiens) (UniProt Q15116+Q9NZQ7). Conditions: Jurkat, time 6.0 hrs.
Compound `Cc1c(COc2ccc(CN[C@H](CO)C(=O)O)c(OCc3cccc(C#N)c3)c2)cccc1-c1ccccc1` registered an RLU of 1.83.

In a further test the test system is CHO-K1. Briefly: Cytotoxicity against CHO-K1 cells expressing PD-L1/aAPC assessed as inhibition of cell viability at 0.1 to 10 uM incubated for 24 hrs by MTT assay. In kind it is functional, cell-based. Conditions: Cricetulus griseus, dose 0.1-10 µM. The gist of the method: (§2)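 PD-L1⁺/aAPC/CHO-K1 cells (2000/well) or MC38 cells (5000/well) allowed to adhere for 12 h, then exposed to compound in medium with 1% final DMSO for 24 h. MTT added for 4 h, medium replaced with DMSO, absorbance read.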
In the case of `O=C(O)[C@@H](CO)NCc1cc(F)c(OCc2cccc(-c3ccccc3)c2Br)cc1OCc1ccc2nonc2c1`, the result was inactive.

With `O=C(O)[C@@H](CO)NCc1cc(Cl)c(OCc2cccc(-c3ccccc3)c2F)cc1OCc1ccc2nonc2c1`, the result was inactive.

On to `O=C(O)[C@@H](CO)NCc1cc(Cl)c(OCc2cccc(-c3cccc(F)c3)c2Cl)cc1OCc1ccc2nonc2c1`, for which the outcome was inactive.

As to `O=C(O)[C@@H](CO)NCc1cc(Cl)c(OCc2cccc(-c3cccc(F)c3)c2Br)cc1OCc1ccc2nonc2c1`, the outcome was inactive.

A further test concerns the target T1, Programmed cell death protein 1/Programmed cell death 1 ligand 1. The experiment in a line: Inhibition of human PD-1/PD-L1 interaction assessed as blockade activity incubated for 15 mins by HTRF assay. In kind it is protein-complex assay.
Conditions: not given
The gist of the method:
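Tag1-PD-L1 and Tag2-PD-1 proteins preincubated with compound (0.1 nM to 10 μM, triplicate) 15 min at room temperature, then anti-Tag1-Eu³⁺/anti-Tag2-XL665 added for 2 h at room temperature. Excitation 337 nm, emission 665 and […]. Signal taken as 665/615 ratio ×10 000; IC50 fitted from inhibition rates.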
In general terms: In TR-FRET formats the signal depends on donor and acceptor labels being close together.
For the compound `Cc1c(COc2ccc(CN[C@H](CO)C(=O)O)c(OCc3ccc4nsnc4c3)c2)cccc1-c1ccccc1`, the IC50 – broadly, the midpoint of a concentration-inhibition curve – was found to be 0.206 µM.

With `O=C(O)[C@@H](CO)NCc1cc(Cl)c(OCc2cccc(-c3cccc(F)c3F)c2Cl)cc1OCc1ccc2nonc2c1`, the IC50 was 0.162 µM.

With `COc1cccc(-c2cccc(COc3cc(OCc4ccc5nonc5c4)c(CN[C@H](CO)C(=O)O)cc3Cl)c2Br)c1`, the IC50 came out at 0.0078 µM.

For the compound `Cc1c(COc2ccc(CN[C@H](CO)C(=O)O)c(OCc3ccc4ccoc4c3)c2)cccc1-c1ccccc1`, the IC50 was 2.34 µM.

Take `NS(=O)(=O)CCNCc1cc(Cl)c(OCc2cccc(-c3ccccc3)c2Br)cc1OCc1ccc2nonc2c1`: the IC50 came to 0.342 µM.

With `O=C(O)[C@@H](CO)NCc1cc(Cl)c(OCc2cccc(-c3cccc(OCCCO)c3)c2Cl)cc1OCc1ccc2nonc2c1`, the concentration for half-maximal inhibition (IC50) was 0.0609 µM.

On to `O=C(O)[C@@H](CO)NCc1cc(F)c(OCc2cccc(-c3ccccc3)c2Br)cc1OCc1ccc2nonc2c1`, for which the IC50 turned out to be 0.0078 µM.

In the case of `CS(=O)(=O)c1ccc(-c2cccc(COc3cc(OCc4ccc5nonc5c4)c(CN[C@H](CO)C(=O)O)cc3Cl)c2Cl)cc1`, the IC50 was more than 1 µM.

Regarding `OC[C@H](O)CNCc1cc(Cl)c(OCc2cccc(-c3ccccc3)c2Br)cc1OCc1ccc2nonc2c1`, the IC50 is 0.0146 µM.

As for `O=C(O)[C@@H](CO)NCc1cc(Cl)c(OCc2cccc(-c3ccccc3)c2F)cc1OCc1ccc2nonc2c1`, the IC50 was found to be 0.0035 µM.

Turning to `OC1CCC(NCc2cc(Cl)c(OCc3cccc(-c4ccccc4)c3Br)cc2OCc2ccc3nonc3c2)CC1` (stereo not drawn), the half-maximal inhibitory concentration (IC50) turned out to be 0.0572 µM.

Turning to `OC1CCN(Cc2cc(Cl)c(OCc3cccc(-c4ccccc4)c3Br)cc2OCc2ccc3nonc3c2)CC1`, the IC50 came out at 1.05 µM.

In the case of `O=C(O)[C@@H](CO)NCc1cc(Cl)c(OCc2cccc(-c3cccc(F)c3)c2Cl)cc1OCc1ccc2nonc2c1`, the 50% inhibitory concentration (IC50) worked out at 0.0065 µM.

Regarding `CN1CCN(Cc2cc(Cl)c(OCc3cccc(-c4ccccc4)c3Br)cc2OCc2ccc3nonc3c2)CC1`, the IC50 was 3.59 µM.

As to `O=S(=O)(O)CCNCc1cc(Cl)c(OCc2cccc(-c3ccccc3)c2Br)cc1OCc1ccc2nonc2c1`, the IC50 came out at 0.0269 µM.

As for `O=C(O)[C@@H](CO)NCc1cc(Cl)c(OCc2cccc(-c3ccccc3)c2Cl)cc1OCc1ccc2nonc2c1`, the IC50 was 0.0033 µM.

Consider `O=C(O)[C@@H](CO)NCc1cc(Cl)c(OCc2cccc(-c3cccc(OCCCO)c3)c2Br)cc1OCc1ccc2nonc2c1`, for which the IC50 is 0.0309 µM.

As to `O=C(O)[C@@H](CO)NCc1cc(Cl)c(OCc2cccc(-c3cccc(Cl)c3)c2Br)cc1OCc1ccc2nonc2c1`, the half-maximal inhibitory concentration (IC50) is 0.0243 µM.

For `O=C(O)[C@@H](CO)NCc1cc(F)c(OCc2cccc(-c3ccccc3)c2Cl)cc1OCc1ccc2nonc2c1`, the IC50 amounted to 0.0095 µM.

Regarding `CC(C)C[C@H](NCc1cc(Cl)c(OCc2cccc(-c3ccccc3)c2Cl)cc1OCc1ccc2nonc2c1)C(=O)N[C@H](CC(C)C)C(=O)O`, the IC50 amounted to 1.58 µM.

With `CC(C)(C)OC[C@@H](NCc1cc(Cl)c(OCc2cccc(-c3ccccc3)c2Cl)cc1OCc1ccc2nonc2c1)C(=O)N[C@H](CO)C(=O)O`, the IC50 stood at 0.393 µM.

On to `O=C(O)[C@@H](CO)NCc1cc(Cl)c(OCc2cccc(-c3ccc(F)cc3)c2Cl)cc1OCc1ccc2nonc2c1`, for which the IC50 amounted to 0.0561 µM.

As to `O=C(O)[C@@H](CO)NCc1cc(Br)c(OCc2cccc(-c3ccccc3)c2Br)cc1OCc1ccc2nonc2c1`, the IC50 was found to be 0.0275 µM.

With `CC(=O)NCCNCc1cc(Cl)c(OCc2cccc(-c3ccccc3)c2Br)cc1OCc1ccc2nonc2c1`, the IC50 turned out to be 0.13 µM.

For `OC[C@@H](O)CNCc1cc(Cl)c(OCc2cccc(-c3ccccc3)c2Br)cc1OCc1ccc2nonc2c1`, the IC50 was determined as 0.0159 µM.

On to `Cc1c(COc2cc(OCc3ccc4nonc4c3)c(CN[C@H](CO)C(=O)O)cc2Cl)cccc1-c1ccccc1`, for which the IC50 is 0.0166 µM.

As for `Cc1c(COc2ccc(CN[C@H](CO)C(=O)O)c(OCc3cccc(C#N)c3)c2)cccc1-c1ccccc1`, the IC50 was found to be 0.0358 µM.

On to `O=C1CC[C@@H](CNCc2cc(Cl)c(OCc3cccc(-c4ccccc4)c3Cl)cc2OCc2ccc3nonc3c2)N1`, for which the IC50 stood at 0.0216 µM.

As for `O=C(O)[C@@H](CO)NCc1cc(Cl)c(OCc2cccc(-c3cccc(OCCO)c3)c2Cl)cc1OCc1ccc2nonc2c1`, the IC50 was 0.101 µM.

`Cc1c(COc2ccc(CN[C@H](CO)C(=O)O)c(OCc3ccc4nonc4c3)c2)cccc1-c1ccccc1`: the IC50 came out at 0.0337 µM.

`O=C(O)C1CN(Cc2cc(Cl)c(OCc3cccc(-c4ccccc4)c3Br)cc2OCc2ccc3nonc3c2)C1`: the IC50 is 0.0523 µM.

Regarding `O=C(O)CNCc1cc(Cl)c(OCc2cccc(-c3ccccc3)c2Br)cc1OCc1ccc2nonc2c1`, the IC50 was 0.0337 µM.

As to `O=C(O)[C@@H](CO)NCc1cc(Cl)c(OCc2cccc(-c3cccc(O)c3)c2Cl)cc1OCc1ccc2nonc2c1`, the half-maximal inhibitory concentration (IC50) turned out to be 0.0587 µM.

On to `O=C(O)[C@@H](CO)NCc1ccc(OCc2cccc(-c3ccccc3)c2C(F)(F)F)cc1OCc1ccc2nonc2c1`, for which the IC50 worked out at 1.38 µM.

Consider `Cc1c(COc2ccc(CN[C@H](CO)C(=O)O)c(OCc3cccc4nonc34)c2)cccc1-c1ccccc1`, for which the half-maximal inhibitory concentration (IC50) is 2.16 µM.

Regarding `OCCNCc1cc(Cl)c(OCc2cccc(-c3ccccc3)c2Br)cc1OCc1ccc2nonc2c1`, the 50% inhibitory concentration (IC50) was found to be 0.0308 µM.

On to `O=C(O)[C@@H]1CCCCN1Cc1cc(Cl)c(OCc2cccc(-c3ccccc3)c2Br)cc1OCc1ccc2nonc2c1`, for which the IC50 was found to be 0.0133 µM.

Consider `O=C(O)[C@@H](CO)NCc1cc(Cl)c(OCc2cccc(-c3cccc(F)c3)c2Br)cc1OCc1ccc2nonc2c1`, for which the IC50 was found to be 0.0082 µM.

With `Clc1cc(CNCCN2CCCCC2)c(OCc2ccc3nonc3c2)cc1OCc1cccc(-c2ccccc2)c1Cl`, the concentration for half-maximal inhibition (IC50) worked out at 0.291 µM.

Take `O=C(O)[C@H]1C[C@@H](O)CN1Cc1cc(Cl)c(OCc2cccc(-c3ccccc3)c2Br)cc1OCc1ccc2nonc2c1`: the IC50 was 0.0243 µM.

A further test has as its system MC-38. The experiment in a line: Cytotoxicity against mouse MC38 cells assessed as inhibition of cell viability at 10 uM incubated for 24 hrs by MTT assay.
Conditions: not given
In kind it is functional, cell-based. An outline of the steps: as §2
Take `Cc1c(COc2ccc(CN[C@H](CO)C(=O)O)c(OCc3cccc(C#N)c3)c2)cccc1-c1ccccc1`: the outcome was Active.

On to `COc1nc(OCc2cccc(-c3ccccc3)c2C)ccc1CNCCNC(C)=O`, for which the outcome was Active.

For the compound `O=C(O)[C@H]1C[C@@H](O)CN1Cc1cc(Cl)c(OCc2cccc(-c3ccccc3)c2Br)cc1OCc1ccc2nonc2c1`, the outcome was Active.

For another test, the system named is CHO-K1. The experiment in a line: Cytotoxicity against CHO-K1 cells expressing PD-L1/aAPC assessed as inhibition of cell viability at 10 uM incubated for 24 hrs by MTT assay. In kind it is functional, cell-based. Conditions: Cricetulus griseus. An outline of the steps:
as §2
Regarding `Cc1c(COc2ccc(CN[C@H](CO)C(=O)O)c(OCc3cccc(C#N)c3)c2)cccc1-c1ccccc1`, the outcome was Active.

Consider `COc1nc(OCc2cccc(-c3ccccc3)c2C)ccc1CNCCNC(C)=O`, for which the result was Active.

As to `O=C(O)[C@H]1C[C@@H](O)CN1Cc1cc(Cl)c(OCc2cccc(-c3ccccc3)c2Br)cc1OCc1ccc2nonc2c1`, the outcome was Active.

A further test relates to Jurkat. Briefly: Cytotoxicity against human Jurkat cells expressing PD-1/NFAT/Luc assessed as inhibition of cell viability at 0.1 to 10 uM incubated for 24 hrs by CCK8 assay. In kind it is functional, cell-based. Conditions: dose 0.1-10 µM. An outline of the steps: as §1
As for `O=C(O)[C@@H](CO)NCc1cc(F)c(OCc2cccc(-c3ccccc3)c2Br)cc1OCc1ccc2nonc2c1`, the outcome was inactive.

Regarding `O=C(O)[C@@H](CO)NCc1cc(Cl)c(OCc2cccc(-c3ccccc3)c2F)cc1OCc1ccc2nonc2c1`, the outcome was inactive.

Consider `O=C(O)[C@@H](CO)NCc1cc(Cl)c(OCc2cccc(-c3cccc(F)c3)c2Cl)cc1OCc1ccc2nonc2c1`, for which the outcome was inactive.

For `O=C(O)[C@@H](CO)NCc1cc(Cl)c(OCc2cccc(-c3cccc(F)c3)c2Br)cc1OCc1ccc2nonc2c1`, the outcome was inactive.

The test system of another test is MC-38. The experiment in a line: Cytotoxicity against mouse MC38 cells assessed as inhibition of cell viability at 0.1 to 10 uM incubated for 24 hrs by MTT assay. In kind it is functional, cell-based. Conditions: dose 0.1-10 µM. An outline of the steps:
as §2
Turning to `O=C(O)[C@@H](CO)NCc1cc(F)c(OCc2cccc(-c3ccccc3)c2Br)cc1OCc1ccc2nonc2c1`, the outcome was inactive.

As for `O=C(O)[C@@H](CO)NCc1cc(Cl)c(OCc2cccc(-c3ccccc3)c2F)cc1OCc1ccc2nonc2c1`, the outcome was inactive.

On to `O=C(O)[C@@H](CO)NCc1cc(Cl)c(OCc2cccc(-c3cccc(F)c3)c2Cl)cc1OCc1ccc2nonc2c1`, for which the result was inactive.

For `O=C(O)[C@@H](CO)NCc1cc(Cl)c(OCc2cccc(-c3cccc(F)c3)c2Br)cc1OCc1ccc2nonc2c1`, the result was inactive.
